# PGC1a acetyl inh – inhibitors of PGC1a acetylation signal, primary screen, cell-based, U2OS, AlphaScreen, inhibitor mode; AlphaScreen anti-acetyl-lysine; with virally co-expressed GCN5 acetyltransferase; inhibition, % at 15.6 µM; 350,000 compounds, 0.17% hits; AID 651687, 2012;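 active means every replicate shows inhibition of at least 40%; inconclusive means mean inhibition at least 40% but some replicate below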
# Cneo AK release – Cryptococcus neoformans cell lysis inducers, primary screen, AK release luminescence, single concentration | C. neoformans lysis, adenylate kinase release luminescence, 4 h; normalised: neutral wells 0, clomiphene wells 100 | lysis activity, % at 15 µM | 360,000 compounds, 0.2% hits;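 active means mean lysis activity across replicates of at least 80%, whatever share of replicates individually reach that level; inactive means mean lysis activity below 80%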
#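 Material: C. neoformans cells; Schedule: 4 h static compound exposure, 37 °C, read 1 h post-reagent; Measured by: adenylate kinase release luminescence; Read-out: signal increase indicating cell lysis; Controls: Clomiphene as positive lysis control.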
# Wnt bcat act – Wnt/beta-catenin pathway activators, primary screen, cell-based, plate reader, single point | Wnt/beta-catenin reporter cell assay, activator | activation, % at 9.35 µM | 300,000 compounds, 1.2% hits; in the data active means activation above about 30%, passing the limit was not always enough; inconclusive means no clear call, values can overlap the other calls
# MITF act – activators of MITF-driven TRPM1 promoter reporter, primary screen, cell-based, SK-MEL-5, luciferase, single point | activation, % at 12.5 µM | 300,000 compounds, 0.75% hits | SK-MEL-5 TRPM1-promoter luciferase, 24 h; % of positive control, neutral wells = 0;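 active means mean activation of at least 80% with every replicate also reaching 80%; inconclusive means mean reaches 80% but some replicate falls short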
# Hits are given with their value; . = inactive; ? = inconclusive; / = not tested or not shown; ! = not confirmed by another sample. Rows were chosen to be rich in hits. Some 1.5% of all compounds tested hit in one or more screens of this group.
SMILES,PGC1a acetyl inh,Cneo AK release,Wnt bcat act,MITF act
O=C(N/N=C/c1ccccc1O)NC12CC3CC(CC(C3)C1)C2,/,.,.,136
CCCC(=O)Nc1ccc2c(c1)OC[C@@H](C)N(Cc1ccccc1)C[C@H](C)[C@H](OC)CN(C)C2=O,.,.,/,/
C[C@@H]1CN([C@@H](C)CO)C(=O)c2cc(NS(=O)(=O)c3ccccc3)ccc2O[C@@H](C)CCCCO[C@H]1CN(C)Cc1ccncc1,.,.,/,/
CC(=NC1CCCCC1)C1=C(O)c2ccccc2C1=O,.,.,?,90
CNC[C@H]1OCCCC[C@@H](C)Oc2ccc(NC(=O)NC(C)C)cc2C(=O)N([C@@H](C)CO)C[C@@H]1C,.,.,/,/
O=C(NC1CCCCC1)c1cc(-c2cccs2)on1,.,.,37.4,?
C[C@@H]1CCCCO[C@H](CN(C)S(=O)(=O)c2cn(C)cn2)[C@@H](C)CN([C@H](C)CO)C(=O)c2cc(NS(=O)(=O)c3cn(C)cn3)ccc2O1,.,.,/,/
CCCc1nc2oc3c(NCC(C)O)ncnc3c2c2c1CCCC2 (configuration not stated),.,.,38,/
COc1ccc(-c2ccc(-c3noc(C)n3)c(OC)n2)cc1,.,.,/,90.9
Cc1cc(C(=O)Nc2ccccc2)oc1C,.,/,/,113
O=C(/C=C1\OCc2ccccc21)c1ccccc1,/,/,45.2,/
CCOC(=O)c1ccc2ncc(-c3ccccc3)nc2c1,.,/,.,110.8
Cn1nc(C(F)(F)F)c2cc(C(=O)Nc3ccc(F)cc3)sc21,/,/,.,.
C[C@@H]1CN([C@@H](C)CO)S(=O)(=O)c2ccc(-c3ccccc3)cc2O[C@H]1CN(C)C(=O)C1CCCCC1,.,112,/,/
N#Cc1ccc(C23CC4(C2)[C@H](CN(Cc2ccc(C(F)(F)F)cc2)[C@@H]4c2ccccc2)C3c2ccccc2)cc1 (some centres not stated),/,135.3,.,.
Clc1ccccc1NN=Cc1ccccn1,/,.,60,/
O=C(c1cccs1)N1CCn2c1nc1ccccc12,.,.,.,82.4
COCCNC(=O)C[C@@H]1C[C@@H]2c3cc(NC(=O)C4CCOCC4)ccc3O[C@@H]2[C@@H](CO)O1,.,98,/,/
O=C1/C(=C/Nc2cccc([N+](=O)[O-])c2)CCc2ccccc21,/,.,90.3,.
Cc1ccc(NC(=O)CCSc2ccccc2)c(C)c1,.,/,/,.
O=C(c1cccnc1)N1CC[C@@H]2[C@H](CO)Nc3ccc(-c4ccc(F)cc4)cc3[C@@H]21,.,.,/,/
C[C@@H]1CCCCO[C@@H](CN(C)CC2CCCCC2)[C@@H](C)CN([C@@H](C)CO)C(=O)c2cc(NS(=O)(=O)c3ccccc3)ccc2O1,.,80,/,/
COc1cccc(-c2nc(-c3ccncc3)no2)c1,/,/,34.7,.
Cc1ccc(C(=O)Cn2nnc3ccccc32)cc1[N+](=O)[O-],.,.,.,/
CC(C)Nc1ncnc2c1cnn2-c1ccccc1,.,.,53.2,/
SMILES,PGC1a acetyl inh,Cneo AK release,Wnt bcat act,MITF act
Cc1ccc(Nc2nc(C)cs2)cc1,.,.,58,.
Cn1cccc1-c1cc(C(=O)N/N=C/c2ccccc2Cl)[nH]n1,.,.,.,86.4
COc1cc2ccccc2cc1C(=O)NCC(c1cccs1)N(C)C (configuration not stated),/,/,.,122.9
CCOC(=O)c1ccc(CNC(=O)c2cc(COc3ccccc3SC)on2)o1,/,.,.,103
O=C(c1cccs1)N(C(=O)c1cccs1)c1ccc(Br)cn1,.,.,56.3,.
O=C(CCSCc1ccccc1F)NCCc1ccccc1,/,.,38.4,.
CC(C)CC#Cc1ccc2c(c1)O[C@H](CN(C)C(=O)CC1CC1)[C@H](C)CN([C@H](C)CO)S2(=O)=O,.,.,/,/
CC(=O)N(C)C[C@H]1Oc2ncc(C#Cc3ccccc3F)cc2C(=O)N([C@@H](C)CO)C[C@@H]1C,.,.,/,/
c1ccc(-c2ccc(OCCCn3cncn3)cc2)cc1,.,.,35.4,.
Cc1cc(N2CCCCC2)nc2ccc(NC(=O)CCC(=O)NCCC(C)C)cc12,.,.,43.3,/
Cc1ccnc(NC(=O)c2ccc(OCC3CCCO3)cc2)c1 (configuration not stated),/,.,35,.
CC1CC(=O)c2cnc(Nc3ccccc3)nc2C1 (configuration not stated),.,.,.,.
COc1ccc(-c2cc(C(=O)Nc3ccccc3F)on2)cc1,.,/,.,95
C[C@H](CO)N1C[C@H](C)[C@@H](CN(C)Cc2ccc(C(F)(F)F)cc2)Oc2c(NS(=O)(=O)c3cccs3)cccc2C1=O,.,.,/,/
O=C(Nc1cccc(-c2nc3ccccc3o2)c1)c1cccnc1,/,/,.,.
O=C([C@H]1[C@H](CO)[C@H]2Cn3c(cccc3=O)[C@@H]1N2Cc1cccc(Cl)c1)N1CCOCC1,/,90.0,/,/
O=C(Nc1ncccc1Cl)c1cc2ccccc2o1,.,.,46,.
Cc1cccc(Nc2nc(-c3ccc(F)c(C)c3)cs2)n1,.,.,46,.
O=C(C[C@H]1CC[C@@H]2[C@H](COC[C@@H](O)CN2C(=O)Nc2ccc(F)cc2)O1)NCCCN1CCOCC1,.,.,/,/
CCc1ccc(OC(=O)Nc2ccccc2)cc1,.,.,.,92.2
O=C(Nc1ccc2c(c1)OCO2)N[C@@H]1CC[C@@H](CCNC(=O)C2CC2)O[C@H]1CO,.,.,/,/
COc1ccc(C(=O)Nc2cc(C)on2)cc1,.,.,46.9,.
CC1CCN(C(=O)CN2C(=O)NC3(CCCCCC3)C2=O)CC1,.,.,.,.
C[C@@H]1CN([C@H](C)CO)C(=O)c2cc(NC(=O)Nc3ccccc3)ccc2O[C@@H](C)CCCCO[C@H]1CN(C)S(=O)(=O)c1ccc(Cl)cc1,.,.,/,/
Clc1ccccc1-c1ncc(-c2ccccc2)o1,.,.,56.5,.
SMILES,PGC1a acetyl inh,Cneo AK release,Wnt bcat act,MITF act
Nc1ccc2nc(-c3ccccc3)cnc2c1,.,.,71.7,/
CCCc1cn(CC[C@H]2CC[C@H](NC(=O)CCN3CCCCC3)[C@@H](CO)O2)nn1,.,.,/,/
N#Cc1cc2cc3c(cc2nc1SCC(=O)N1CCCC1)OCCO3,.,.,/,87
Cc1sc(NC(=S)NC(=O)c2cccs2)nc1-c1ccc(C(C)C)cc1,.,.,/,.
Cc1ccc(-c2ccnc(-c3ccc(O)cc3)n2)cc1,.,/,.,.
Cc1ccc([N+](=O)[O-])cc1NC(=O)c1ccc(C(C)(C)C)cc1,.,.,.,.
Cc1ccc(-c2nc(-c3ccncc3)no2)cc1C,.,.,38.8,/
C[C@@H]1CN([C@H](C)CO)C(=O)c2cc(NC(=O)C3CCCCC3)ccc2O[C@@H](C)CCCCO[C@@H]1CN(C)Cc1ccc(C(F)(F)F)cc1,.,.,/,/
O=C(Nc1ccc2c(c1)[C@H]1C[C@@H](CC(=O)N3CCCCC3)O[C@H](CO)[C@H]1O2)C1CCOCC1,.,.,/,/
COc1ccc(-n2ncc3c(NCc4cccs4)ncnc32)cc1,.,.,.,?
Cc1occc1C(=O)O/N=C(\N)c1ccc(Cl)cc1,.,.,63.4,/
N/C(=N\OC(=O)c1ccc(Cl)cc1Cl)c1ccncc1,/,/,34.8,/

# High-throughput results from PubChem.
